Rows were chosen to be rich in hits. Some 5.7% of all compounds tested hit in one or more screens of this group.
Calb FLC: C. albicans growth modulation with fluconazole. C. albicans CaCi-2 (fluconazole-resistant clinical isolate) + fluconazole, Alamar Blue growth, 48 h. growth inhibition, % (test concentration not listed). 0.57% of 300,000 active. AID 1979;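 active means growth inhibition above about 58% in most replicates, limit read from the data, passing the limit was not always enough; inconclusive means exactly half the replicates above a set limit; inactive means most replicates below a set limit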;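 further: all wells also contain fluconazole at 8 µg/ml as a sub-toxic cotreatment; 0% = median of DMSO wells and 100% = median of geldanamycin control wells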
CSC inhib: cancer stem cell inhibition. cancer stem cell-like cells viability, luminescence. 1.1% of 300,000 active. inhibition, % at 7.5 µM; in the data active means inhibition above about 75%; inconclusive means no clear call, values can overlap the other calls; tested in HMLE shEcad cells
SKKanGAS inh: SKKanGAS growth inhibition; S. pyogenes SKKanGAS, kanamycin growth, BacTiter-Glo, 6 h; inhibition, % at 7.5 µM; 1.3% of 300,000 active; AID 1662;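 active means mean replicate score, as percent of positive control median, at least 50; inconclusive means mean below 50 but one replicate at or above 50; inactive means mean and every replicate below 50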;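 further: strain carries kanamycin resistance gene driven by streptokinase promoter and grows in 40 µg/ml kanamycin; loss of luminescence reflects streptokinase promoter inhibition or plain growth inhibition; 0% = median of DMSO wells and 100% = positive control at its reference dose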
Beta apoptosis: blocks beta cell apoptosis; protection from apoptosis, % (test concentration not listed); INS-1E cytokine-induced death, ATP luminescence, 48 h; percent of positive-control rescue, neutral wells zero; AID 435005; 0.8% of 300,000 active;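 active means Every replicate reaches about 75%, or at least half do and their mean reaches it too, limit read from the data; inconclusive means At least half of replicates reach the limit but their mean does not; inactive means Under half of replicates reach the limit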;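 further: 0% = cytokine-treated negative control wells and 100% = positive control rescue; higher means more ATP so stronger rescue from cytokine killing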
T cruzi repl: blocks replication of Trypanosoma cruzi | T. cruzi beta-gal in NIH3T3, luminescence, 90 h | inhibition, % (no concentration beside the values) | 1.4% of 300,000 active;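 active means mean inhibition across valid replicates above about 55%, limit read from the data; inconclusive means mean below that limit but half or more replicates reach it; inactive means mean below it, under half of replicates reach it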;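 further: signal also drops with host cell toxicity which is not excluded here; 0% = plate median of DMSO wells and 100% = zero luminescence signal; higher percent means less beta-gal luminescence so fewer parasites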
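Assay system: NIH/3T3 fibroblasts plus reporter T. cruzi. Amount: NIH/3T3 cells, 5,000 per well. Buffer or medium: DMEM, 2% fetal bovine serum. Doses: compound pinned at 50 nL/well, DMSO. Schedule: ≥90 h infection period, 3 h prior cell attachment. Signal: luminescent β-galactosidase signal after 60 min lysis. Read-out: parasite load inhibition, %.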
Mdm2 MdmX PPI: inhibitors of human Mdm2/MdmX interaction; O15151+Q00987; SaOS-2 split-luciferase Mdm2/MdmX complementation, luminescence; inhibition, % at 8 µM; 3% of 330,000 active;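 active means inhibition of at least 50% at 8 µM in the primary screen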
Target sequence (O15151 whole entry, looked up): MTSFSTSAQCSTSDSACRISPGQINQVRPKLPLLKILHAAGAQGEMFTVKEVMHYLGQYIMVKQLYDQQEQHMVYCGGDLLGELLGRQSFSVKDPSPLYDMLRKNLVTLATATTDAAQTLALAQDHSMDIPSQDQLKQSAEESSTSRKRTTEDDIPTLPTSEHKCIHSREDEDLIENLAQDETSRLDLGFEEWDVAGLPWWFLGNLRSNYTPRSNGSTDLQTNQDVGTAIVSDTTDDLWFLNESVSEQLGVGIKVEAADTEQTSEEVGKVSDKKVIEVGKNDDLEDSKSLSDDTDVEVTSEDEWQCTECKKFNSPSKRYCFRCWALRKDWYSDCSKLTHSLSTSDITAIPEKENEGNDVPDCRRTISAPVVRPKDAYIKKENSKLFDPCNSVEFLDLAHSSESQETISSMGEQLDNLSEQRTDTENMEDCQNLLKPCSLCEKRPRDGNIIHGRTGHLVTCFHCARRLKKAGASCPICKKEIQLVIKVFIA
Target sequence (Q00987 whole entry, looked up): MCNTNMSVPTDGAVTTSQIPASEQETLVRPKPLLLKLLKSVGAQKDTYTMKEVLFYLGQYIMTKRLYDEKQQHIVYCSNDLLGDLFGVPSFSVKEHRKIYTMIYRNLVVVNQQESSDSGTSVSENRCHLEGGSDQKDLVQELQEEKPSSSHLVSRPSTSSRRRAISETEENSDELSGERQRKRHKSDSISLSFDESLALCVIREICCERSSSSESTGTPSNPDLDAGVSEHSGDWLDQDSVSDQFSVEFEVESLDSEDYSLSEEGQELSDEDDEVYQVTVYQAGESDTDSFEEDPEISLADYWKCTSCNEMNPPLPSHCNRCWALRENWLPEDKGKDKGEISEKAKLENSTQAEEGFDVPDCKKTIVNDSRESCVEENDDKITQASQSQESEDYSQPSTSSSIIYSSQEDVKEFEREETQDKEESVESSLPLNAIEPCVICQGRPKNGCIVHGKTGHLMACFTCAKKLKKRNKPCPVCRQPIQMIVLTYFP
An asterisk follows results filed as active.

For C/C(=N\Nc1nc2ccc(Cl)cc2o1)c1ccccc1 the results were Calb FLC 1.9, CSC inhib 4.5, SKKanGAS inh 67.6*, Beta apoptosis 4.1, T cruzi repl -14.8 and Mdm2 MdmX PPI 8.4.
`CC(OC(=O)c1oc2ccccc2c1COc1ccccc1)C(N)=O` (configuration not stated) gave Calb FLC 109.2*, CSC inhib -14.2, SKKanGAS inh 0.7, T cruzi repl -8.2 and Mdm2 MdmX PPI 17.5.
`CCC1=NN(C(=O)c2ccccc2Br)C(O)(c2ccc(Br)cc2)C1` (configuration not stated) gave Calb FLC 2.3, CSC inhib -9.0, SKKanGAS inh 4.7, Beta apoptosis -0.6, T cruzi repl 13.9 and Mdm2 MdmX PPI 10.1.
N=C1/C(=C/c2ccc(-c3cccc(C(=O)O)c3)o2)C(=O)N=C2SC=C(c3ccccc3)N12 was read as Calb FLC 32.1, CSC inhib 21.5, SKKanGAS inh 78.8*, Beta apoptosis -4.2, T cruzi repl -7.7 and Mdm2 MdmX PPI -13.0.
CCOC(=O)C1CCN(C(c2cccnc2)c2c(NC(=O)c3ccco3)sc(C)c2C)CC1 (configuration not stated) was read as Calb FLC inconclusive, CSC inhib -0.4, SKKanGAS inh 6.5, Beta apoptosis -5.5, T cruzi repl 65.3* and Mdm2 MdmX PPI -10.6.
O=C(NN1C(=O)NC2(CCCCC2)C1=O)c1ccc(-c2ccc([N+](=O)[O-])cc2)o1 was read as Calb FLC 4.8, CSC inhib -3.3, SKKanGAS inh 1.0, Beta apoptosis 0.9, T cruzi repl -4.9 and Mdm2 MdmX PPI 17.7.
Cc1cccc(-n2[nH]c3c4c(ccc3c2=O)C(=O)c2ccccc2C4=O)c1 was read as Calb FLC -1.7, CSC inhib 48.2, SKKanGAS inh 79.6*, Beta apoptosis 21.7, T cruzi repl 12.0 and Mdm2 MdmX PPI 17.6.
Screening COc1ccc(C(CNC(=O)c2ccc(S(=O)(=O)N3CCCC3)cc2)N(C)C)cc1OC (configuration not stated) returned Calb FLC -6.5, SKKanGAS inh -0.8, Beta apoptosis -8.1, T cruzi repl 1.2 and Mdm2 MdmX PPI -11.7.
`Nc1nnc(SCc2ccc(Cl)cc2)s1` gave Calb FLC -12.4, CSC inhib -1.4, SKKanGAS inh -8.0, Beta apoptosis -15.6, T cruzi repl -12.2 and Mdm2 MdmX PPI 0.5.
O=C(COC(=O)c1ccc(O)cc1O)Nc1ncc(Cl)cc1Cl was read as Calb FLC -0.8, CSC inhib -4.7, SKKanGAS inh 8.3, Beta apoptosis 0.9, T cruzi repl -4.9 and Mdm2 MdmX PPI 3.0.
For C1CCC(OCCN2CCN(CCOC3CCCCC3)CC2)CC1 the results were Calb FLC 0.6, CSC inhib 42.7, SKKanGAS inh 1.1, Beta apoptosis 1.8, T cruzi repl 55.1* and Mdm2 MdmX PPI 15.3.
`Cn1c(=O)c2ccccc2n2c(CCl)nnc12` gave Calb FLC -5.0, CSC inhib -5.2, SKKanGAS inh 4.5, Beta apoptosis -10.5, T cruzi repl -11.5 and Mdm2 MdmX PPI 20.1.
COc1ccccc1C1C2=C(N=c3s/c(=C/c4cccc(OCC(=O)O)c4)c(=O)n31)c1ccccc1CC2 (configuration not stated) was read as CSC inhib 48.4 and Beta apoptosis -2.6.
O=C(Cn1ncc2c1-c1ccccc1OC2)N1CCc2ccccc21 was read as Calb FLC 9.0, CSC inhib 2.0, SKKanGAS inh -2.4, Beta apoptosis -1.8, T cruzi repl 0.4 and Mdm2 MdmX PPI 7.9.
For Fc1cccc(-c2cc3nc4c(c(N5CCOCC5)n3n2)CCCC4)c1 the results were Calb FLC 14.3, CSC inhib -5.5, SKKanGAS inh -12.6, Beta apoptosis -6.5, T cruzi repl 18.5 and Mdm2 MdmX PPI 15.5.
For Cc1cccc(C(=O)Nc2nnc(Cc3ccccc3)s2)c1 the results were Calb FLC -10.7, CSC inhib -13.3, SKKanGAS inh 3.6, Beta apoptosis -5.5, T cruzi repl -2.0 and Mdm2 MdmX PPI -5.0.
For CCN(CC(=O)NCc1cccs1)C(=O)Cc1ccc(C)c(C)c1 the results were CSC inhib 22.1, Beta apoptosis -3.1 and Mdm2 MdmX PPI 26.4.
`C[C@H](NC(=O)N1CCn2c1nc1ccccc12)C(=O)NCC1CCCO1` (some centres not stated) gave Calb FLC 12.3, CSC inhib 4.7, SKKanGAS inh -2.8, Beta apoptosis 0.1, T cruzi repl 11.0 and Mdm2 MdmX PPI 15.7.
`Cc1cccc(NC(=S)NNC(=O)c2cc3c(s2)CCC(C)C3)c1C` (configuration not stated) gave Calb FLC 109.6*, SKKanGAS inh -6.1, Beta apoptosis 0.3, T cruzi repl 16.5 and Mdm2 MdmX PPI 8.6.
For O=C(c1ccc(Br)cc1)c1cc([N+](=O)[O-])ccc1N1CCOCC1 the results were Calb FLC inconclusive, CSC inhib 67.2, SKKanGAS inh 4.0, Beta apoptosis 12.8, T cruzi repl -11.6 and Mdm2 MdmX PPI 48.0.
`O=C(Nc1ccc(OC(F)(F)F)cc1)C1CCCN(S(=O)(=O)c2cnc[nH]2)C1` (configuration not stated) gave Calb FLC -1.1, CSC inhib -13.0, SKKanGAS inh 99.1*, Beta apoptosis 2.6, T cruzi repl 1.5 and Mdm2 MdmX PPI 22.5.
O=C(Nc1cc(C(F)(F)F)ccc1-n1cncn1)c1ccc(-c2ccccc2)cc1 was read as Calb FLC 29.7, CSC inhib 53.6, SKKanGAS inh 5.9, Beta apoptosis 0.1, T cruzi repl 73.5* and Mdm2 MdmX PPI 10.8.
Screening COc1ccccc1N1CCN(C(=O)c2oc3ccc(F)cc3c2C)CC1 returned Calb FLC 47.2, CSC inhib 41.4, SKKanGAS inh -0.6, Beta apoptosis 2.8, T cruzi repl -1.3 and Mdm2 MdmX PPI 33.9.
For COc1ccccc1N1CCN(Cc2c[nH]c3ccccc23)CC1 the results were Calb FLC -5.7, CSC inhib 4.6, SKKanGAS inh 0.4, T cruzi repl 57.6* and Mdm2 MdmX PPI 10.5.
For CC(C)(C)c1ccc(C(=O)NCCC(=O)NCc2cccs2)cc1 the results were Calb FLC 31.7, CSC inhib 3.0, SKKanGAS inh 1.5, Beta apoptosis -1.4, T cruzi repl -7.6 and Mdm2 MdmX PPI -0.1.
COc1ccc(C)cc1N(C(=O)c1snc(C(N)=O)c1N)C(C(=O)NC1CCCC1)c1ccc(F)cc1 (configuration not stated) was read as Calb FLC 38.5, CSC inhib 15.5, SKKanGAS inh 7.5, Beta apoptosis -1.9, T cruzi repl 9.8 and Mdm2 MdmX PPI -3.5.
Screening CCOC(=O)C1(Cc2ccccc2)CCN(Cc2cnc(N3CCOCC3)s2)CC1 returned Calb FLC 4.0, CSC inhib -18.4, SKKanGAS inh -2.7, Beta apoptosis -4.8, T cruzi repl 58.8* and Mdm2 MdmX PPI -5.8.
`O=C(NCC1CCCC(CNC(=O)Nc2ccc(Cl)cn2)C1)Nc1ccc(Cl)cn1` (configuration not stated) gave Calb FLC 11.4, CSC inhib -5.1, SKKanGAS inh 36.5, Beta apoptosis 29.5, T cruzi repl 59.8* and Mdm2 MdmX PPI 27.2.

From PubChem
